The subject of this assay is E. coli BW25113 ΔtolC growth inhibition, OD615. Description: E. coli ΔtolC antibacterial growth inhibition – strain BW25113 ΔtolC::kan, dose response (AID 617). Put shortly:
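System: E. coli BW25113 ΔtolC::kan bacteria. Amount: 1:1000 diluted subculture inoculum. Medium: LB broth supplemented with kanamycin at 50 µg/mL. Compound dosing: serial dilution series of compound. Schedule: 20 h exposure at 37 °C. Detection: OD615. Measure: IC50 of bacterial growth inhibition. Benchmarks: chloramphenicol control, 30 µM final.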
For `O=C(Nc1nc2ccccc2s1)C1CCCN1S(=O)(=O)c1ccc(Cl)cc1` (stereo unspecified), the IC50 is 8.91 µM. As to `Cc1onc(-c2ccccc2Cl)c1C(=O)Nc1sc2c(c1C#N)CCC2`, the IC50 was 7.5 µM. Take `CCCc1ccc(Oc2cn[nH]c2-c2ccc(O)cc2O)cc1`: the IC50 is 0.24 µM. As for `Cc1cc(NC(=O)COC(=O)C(Nc2ccc(C(F)(F)F)cc2Cl)C(C)C)no1` (stereo unspecified), the IC50 is 5.37 µM. Take `COC(=O)c1cc(CSc2nc3ccc(C)cc3[nH]2)oc1C`: the IC50 is 13.8 µM. In the case of `CCCCCc1cc(O)c2c(C)cc(=O)oc2c1`, the IC50 was 2.16 µM. As to `O=C1[C@H]2[C@@H](C(=O)N1c1cc(Cl)cc(Cl)c1)[C@]1(C(=O)Nc3ccccc31)N1CCC[C@@H]21`, the IC50 is 10.1 µM. In the case of `C=CCn1c(NC(C)c2cc(Cl)ccc2O)nc2ccccc21` (stereo unspecified), the IC50 was 6.8 µM.

Regarding `O=S(=O)(Nc1ccc2oc(-c3ccccc3)nc2c1)c1ccccc1`, the IC50 was 9.38 µM. Turning to `CCCc1cc(-c2[nH]ncc2-c2ccc3c(c2)OCCCO3)c(O)cc1O`, the IC50 was 5.48 µM. Take `CCOc1ccc(OCCSc2nnnn2C2CCCCC2)cc1`: the IC50 is 14.5 µM.

On to `O=C(CSc1nnnn1C1CCCCC1)Nc1cccc(NC(=O)c2ccco2)c1`, for which the IC50 was 15.5 µM. `CCOC(=O)N1CCN(S(=O)(=O)c2ccc(OCC)c3ccccc23)CC1`: the IC50 is 14.2 µM. As for `COc1ccccc1-c1noc(CCC(=O)Nc2cccc(C(F)(F)F)c2)n1`, the IC50 is 15.9 µM.

For `Cc1noc(NS(=O)(=O)c2ccc(NC(=O)COc3ccc(Cl)cc3Cl)cc2)c1C`, the IC50 is 9.41 µM. `COC(=O)c1c(C)oc2ccc(OC(=O)c3cccs3)cc12`: the IC50 is 9.49 µM.

For `CCn1nc(-c2cccs2)nc2c(=O)n(C)c(=O)nc1-2`, the half-maximal inhibitory concentration (IC50) is 1.92 µM. Turning to `COc1cccc(Cn2c(Oc3cccc(C)c3)nc3c2c(=O)n(C)c(=O)n3C)c1`, the IC50 is 14.3 µM. For `CCOC(=O)c1cnc(-n2nc(C)cc2C)nc1N(CC)CC`, the IC50 was 12.3 µM. On to `COc1cc(/C=C(/C#N)c2ccc(F)cc2)ccc1OCc1ccc(C(=O)O)o1`, for which the IC50 is 4.94 µM. Take `CCOC(=O)c1[nH]c2ccc(F)cc2c1NC(=O)CN1CCN(C/C=C/c2ccccc2)CC1`: the IC50 is 14.8 µM.

Turning to `O=C(Cn1c(C(=O)NCc2ccco2)cc2sccc21)c1ccccc1`, the IC50 was 24.6 µM. For the molecule `CC(C)(C)n1nnnc1C(c1cccs1)N(Cc1ccccc1)Cc1cccnc1` (stereo unspecified), the IC50 was 8.37 µM. Turning to `Cc1ccc(NC(=O)CSC2=C(C#N)C(c3ccco3)C3=C(CC(C)(C)CC3=O)N2)cc1` (stereo unspecified), the IC50 was 8.92 µM.

`COC(=O)c1[nH]c2ccccc2c1NC(=O)CN1CCN(c2cccc(OC)c2)C(C)C1` (stereo unspecified): the IC50 was 18.6 µM. The same measure for `Clc1cccc(NCc2nnc(SCc3ccccc3)o2)c1`: 9.57 µM; for `O=C(O)CCCC(=O)N1CCc2cc(S(=O)(=O)N3CCc4ccccc43)ccc21`: 10.7 µM; for `O=C(Oc1ccccc1)c1cc2ccccc2o1`: 23.1 µM.

In the case of `COc1ccccc1N1CCN(Cc2nc(N)nc(Nc3ccc(C)c(Cl)c3)n2)CC1`, the IC50 is 9.02 µM. Consider `CCOC(=O)CCSc1nc2c(c(C(F)(F)F)c1C#N)CCC2`, for which the IC50 is 13.9 µM. The same measure for `CC(C)C[C@H](NC(=O)OC(C)(C)C)c1nnc(SCc2cccc(F)c2)o1`: 11.9 µM; for `COc1ccc2c(-c3ccccc3)cc(N3CCOCC3)nc2c1`: 17.9 µM. Take `Cc1onc(-c2ccccc2)c1C(=O)Nc1nnc(N(C)Cc2ccccc2)s1`: the concentration for half-maximal inhibition (IC50) is 23.9 µM. On to `Cc1nn(-c2ccccc2)c2sc(C(=O)N(CC(=O)NC(C)(C)C)Cc3ccco3)cc12`, for which the IC50 is 24.2 µM. On to `O=C(NCc1ccco1)c1cc2sccc2n1Cc1ccccc1`, for which the half-maximal inhibitory concentration (IC50) was 14.4 µM. The same measure for `Cc1cc(N2CCCCC2)n2ncc(-c3ccccc3)c2n1`: 17.3 µM; for `Cc1cc(-c2nnc3n2N=C(c2ccc(-c4ccccc4)cc2)CS3)n[nH]1`: 9.55 µM. Turning to `Cc1c(C(=O)OC2CCCC2C)[nH]c2c1C(=O)CCC2` (stereo unspecified), the IC50 is 0.38 µM. As to `Cc1ccc(-n2c(C)cc(C3N=C(N)Nc4nc5ccccc5n43)c2C)c(C)c1` (stereo unspecified), the half-inhibitory concentration (IC50) was 6.62 µM. Regarding `O=C(CN(Cc1ccc2c(c1)OCO2)C(=O)CSc1nc2ccccc2o1)NC1CCCCC1`, the IC50 is 6.11 µM. As to `CC(C)(C)C1CCC2(CC1)C(C#N)=C(SCC(=O)NC1CCCCC1)NC(=O)C2C#N` (stereo unspecified), the IC50 was 6.1 µM. As for `O=C1CC(O)(C(F)(F)F)Oc2c1ccc1ccccc21` (stereo unspecified), the IC50 is 1.19 µM. In the case of `O=C(CSc1nnc2scc(-c3ccccc3)n12)Nc1nsc(-c2ccccc2)n1`, the IC50 was 13.1 µM. Turning to `Fc1ccc(-n2c(Cc3ccccc3)nnc2SCc2nc(-c3cccs3)no2)cc1`, the half-inhibitory concentration (IC50) was 19.1 µM.

In the case of `Cc1cccc(N2C(N)=C(C#N)C(C#N)(C#N)C2c2ccccc2)c1` (stereo unspecified), the IC50 was 13.3 µM. Regarding `CCCn1c(CN(Cc2ccccc2)Cc2ccccc2)nc2c1c(=O)n(C)c(=O)n2C`, the IC50 was 7.19 µM. Regarding `CC(=O)c1c(O)cc(C)n(Nc2nc(C)cc(C)n2)c1=O`, the IC50 was 13.1 µM. Consider `O=C(COc1cccc2ccccc12)N1CCN(c2ccccc2)CC1`, for which the concentration for half-maximal inhibition (IC50) is 22.6 µM. Regarding `O=C(Nc1nc(-c2cccs2)cs1)c1ccc(Cl)s1`, the half-maximal inhibitory concentration (IC50) was 26.3 µM. The same measure for `COc1ccccc1OCCSc1nnnn1-c1ccc(C)cc1`: 18.9 µM. The same measure for `O=C(Nc1cccc(Cl)c1)N(CCCN1CCOCC1)Cc1ccccc1F`: 7.19 µM; for `Cn1c(=O)n(CCCOc2ccc(Cl)cc2)c2ccccc21`: 15.7 µM; for `Cn1c(CSc2nc3ccccc3s2)nc2ccccc21`: 22.4 µM.

In the case of `COC(=O)c1ccsc1NC(=O)CN1CCN(c2ccc(F)cc2)CC1`, the IC50 was 18.5 µM. As for `CCCCCn1c(SCCC(C)C)nc2c1c(=O)[nH]c(=O)n2C`, the half-maximal inhibitory concentration (IC50) is 38 µM. Take `CCOC(=O)c1cc2sccc2n1CC(=O)N1CCCc2ccccc21`: the IC50 is 15.1 µM. Consider `Cc1nn(-c2ccccc2)c(C)c1C(=O)Nc1nnc(-c2ccco2)o1`, for which the IC50 was 6.38 µM.

`Cc1ccc(-c2csc(N(CC3CCCO3)C(=O)c3ccco3)n2)cc1` (stereo unspecified): the IC50 is 20.8 µM. The same measure for `OC(COc1ccc(Cl)c2ccccc12)CN1CCN(c2ccccn2)CC1` (stereo unspecified): 11.6 µM; for `Cc1ccc(-n2c(C)cc(C(=O)COC(=O)c3c(C)noc3C)c2C)cc1`: 5.61 µM.

As to `CCCCOc1ccc(S(=O)(=O)N2CCCCCC2)cc1`, the IC50 is 23.8 µM. For `Brc1cccc(-c2n[nH]c(-c3ccccc3)n2)c1`, the IC50 was 23.8 µM. Consider `CCCCn1c(O)c(C(CC)=NCCc2ccccc2)c(=O)[nH]c1=O`, for which the IC50 was 14 µM. For `CCOC(=O)c1ccc(NC(=O)CSc2nc(SC)ns2)cc1`, the half-maximal inhibitory concentration (IC50) was 9.73 µM. Regarding `Cc1ccc(S(=O)(=O)Nc2cccc(-c3cn4ccsc4n3)c2)cc1`, the IC50 is 15.5 µM.

`Cc1ccc(NC(=O)c2nnn(-c3cc(C)cc(C)c3)c2N)cc1`: the IC50 is 21.9 µM. Consider `Cc1cccc(C)c1NC(=O)C(c1cccs1)N(Cc1ccco1)C(=O)Cn1nnc2ccccc21` (stereo unspecified), for which the IC50 was 29.3 µM. Turning to `N=c1c2c(-c3ccccc3)c(-c3ccccc3)n(Cc3ccco3)c2ncn1Cc1ccco1`, the IC50 is 4.32 µM.

`O=C(Nc1ccc2c(c1)OCO2)c1ccc(COc2ccc3c(c2)CCC3)o1`: the IC50 was 7.79 µM. As for `COc1ccc(-c2csc(NCc3ccco3)n2)cc1C`, the IC50 is 23.2 µM. On to `COc1ccc(-c2nnc(NC(=O)c3ccc(S(=O)(=O)N4COCC4(C)C)cc3)o2)cc1`, for which the IC50 is 0.52 µM.

For orientation: IC50 means the concentration that inhibits the measured activity by half.

For the origin of these results see PubChem BioAssay AID617 (SRMLSC, 2007).
